Bioassay records from PubChem BioAssay.
hK5 inh – human KLK5 protease inhibitors, primary screen, biochemical, 1536-well; inhibition, % at 5 µM; actives 0.59% (n = 210,000); Kallikrein-5 (Homo sapiens), Q9Y337; recombinant hK5, fluorogenic AMC substrate cleavage;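 active = inhibition of 40% or more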;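 also: 0% = enzyme controls without compound and 100% = no-enzyme blanks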
Thrombin inh – human alpha-thrombin inhibitors, primary screen, counter-screen for coagulation protease inhibitor project, biochemical, 1536-well, fluorogenic AMC substrate | Prothrombin (Homo sapiens), P00734 | Boc-VPR-AMC fluorogenic substrate cleavage | inhibition, % at 5 µM | actives 0.26% (n = 220,000);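 active = inhibition at or above 40%; inactive = inhibition below 40%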;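 also: 0% = enzyme with no compound and 100% = wells without enzyme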
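Material: Human alpha-thrombin protein | Buffer or medium: pH 7.5 Tris-saline with Tween 20 | Reagent: Boc-VPR-AMC substrate, 15 µM final | Schedule: Reaction at ambient temperature | Detection: AMC fluorescence at 355 nm excitation and 460 nm emission | Evaluation: Percent inhibition scaled between no-compound controls and no-enzyme blanks | Controls: no-compound enzyme wells and no-enzyme blanks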
FXIIa inh 1536 – human FXIIa protease inhibitors, primary screen, biochemical, 1536-well; Coagulation factor XII (Homo sapiens), P00748; purified FXIIa, Boc-QGR-AMC fluorogenic substrate, 2 h; inhibition, % at 5 µM; actives 0.3% (n = 220,000); AID 800, 2007; in the data active = inhibition above about 40%;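 also: 0% = enzyme with no compound and 100% = blank without enzyme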
FXIa inh 1536 – human FXIa protease inhibitors, primary screen, biochemical, 1536-well; Coagulation factor XI (Homo sapiens), P03951; inhibition, % at 5 µM; purified FXIa, Boc-Glu-Ala-Arg-AMC fluorogenic substrate; actives 0.14% (n = 220,000); AID 798, 2007;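 active = inhibition of at least 40%; inactive = inhibition below 40%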;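 also: fluorescence of freed AMC excited at 355 nm; 0% = enzyme without compound and 100% = no enzyme blank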
Target sequence (P03951 19-387 limits assumed): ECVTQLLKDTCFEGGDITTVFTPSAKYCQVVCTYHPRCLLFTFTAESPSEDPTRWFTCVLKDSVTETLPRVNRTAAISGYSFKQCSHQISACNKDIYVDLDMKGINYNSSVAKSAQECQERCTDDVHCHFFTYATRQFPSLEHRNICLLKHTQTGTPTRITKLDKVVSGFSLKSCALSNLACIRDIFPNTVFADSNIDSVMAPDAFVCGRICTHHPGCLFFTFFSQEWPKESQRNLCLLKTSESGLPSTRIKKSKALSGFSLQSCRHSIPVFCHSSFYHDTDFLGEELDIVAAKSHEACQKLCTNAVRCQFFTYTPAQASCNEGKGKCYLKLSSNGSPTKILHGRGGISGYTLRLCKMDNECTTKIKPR
Target sequence (P03951 388-625 limits assumed): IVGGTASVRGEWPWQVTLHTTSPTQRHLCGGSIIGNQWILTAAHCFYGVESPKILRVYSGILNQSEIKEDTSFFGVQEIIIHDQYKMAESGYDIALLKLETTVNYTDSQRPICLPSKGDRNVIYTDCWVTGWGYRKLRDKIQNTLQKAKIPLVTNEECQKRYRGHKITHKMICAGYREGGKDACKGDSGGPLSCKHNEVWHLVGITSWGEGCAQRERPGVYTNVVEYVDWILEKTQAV
Calpain2 inh – inhibitors of pig calpain II, primary screen, biochemical, fluorogenic peptide substrate, 1536-well. purified calpain II, 30 min. inhibition, % at 16 µM. actives 0.37% (n = 220,000);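 active = inhibition above about 50%, limit read from the data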
Furin inh – human furin inhibitors, primary screen, biochemical, fluorescence intensity. actives 0.061% (n = 220,000). inhibition, % at 20 µM or 30 µM. purified furin, fluorogenic substrate cleavage; in the data active = inhibition above about 25%
The depositor's hits bear a star; . = no result given. Sampled rows, rich in hits. Any-hit rate of the full collection: about 1.4%.

SMILES | hK5 inh | Thrombin inh | FXIIa inh 1536 | FXIa inh 1536 | Calpain2 inh | Furin inh
Cc1ccsc1/C=N/N1CCN(Cc2ccccc2)CC1 | -4 | -2 | 5 | -4 | -6 | -25
O=C(N/N=C/c1cc([N+](=O)[O-])ccc1O)c1cccc2cc[nH]c12 | 60* | 13 | 19 | -9 | 16 | 10
O=C(Nc1ccccc1-c1nnn(CC(=O)N2CCc3ccccc3C2)n1)C1CCC1 | 56* | 3 | 12 | -2 | 26 | -7
CCN(CC)S(=O)(=O)c1ccc(N2CCOCC2)c(NC(=O)c2ccc(NC(C)=O)cc2)c1 | 4 | 6 | 20 | 6 | -8 | -30
COc1ccc(C(=O)c2coc3ccc(O)c(CN4CCCCC4)c23)cc1 | 48* | 13 | 10 | 4 | 12 | -23
Cc1cc(C)cc(NC(=O)C(=O)NCCc2c[nH]c3ccccc23)c1 | 5 | -5 | 4 | -1 | 65* | -23
COc1ccccc1NC(=O)c1ccc(S(=O)(=O)N2CCOCC2)cc1 | -2 | 1 | 15 | 0 | 15 | -7
O=C(Nc1ccccc1)N1CCN(c2ncccn2)CC1 | -11 | -6 | 13 | 0 | -48 | -23
Cc1nn(C)c(C)c1NC(=O)c1ccccc1NC(=O)Nc1ccccc1 | 2 | 0 | 4 | 10 | 0 | -33
Cc1cc(NC(=O)CSc2nc3cc(C(=O)NCCCOC(C)C)ccc3c(=O)n2Cc2ccco2)no1 | 2 | -1 | 4 | 3 | 61* | -16
CC(=O)NNC(=O)c1sc(=S)n2c1[nH]c(=O)c1sccc12 | -73 | -11 | 3 | -3 | -19 | -4
O=C1NCCC/C1=N/Nc1cc(F)ccc1F | -7 | -3 | 6 | -7 | 1 | 0
c1cncc(-c2csc(NCc3ccco3)n2)c1 | 11 | 1 | 46* | 15 | 30 | -10
CC(=O)Nc1cc(C(=O)OC(C(=O)c2ccccc2)c2ccccc2)ccc1C (stereo not given) | 3 | -3 | 10 | -6 | 66* | -14
COc1cc(/C=C/[N+](=O)[O-])ccc1OCc1cccc(C(=O)O)c1 | 43* | 26 | 17 | 21 | 2 | -9
O=c1cc(CN2CCN(c3ccc(F)cc3)CC2)c2cc3c(cc2o1)CCCC3 | 40* | 17 | 27 | 18 | 6 | -19
COc1ccc(CNC(=O)COC(=O)CCc2c[nH]c3ccccc23)cc1 | -7 | 8 | -3 | -8 | 17 | -12
CC1(C)CC(=O)CC(=NCC(=O)O)C1 | 128* | 0 | -2 | -7 | 19 | -12
COc1ccc(Cl)cc1S(=O)(=O)N1CCN(C(=O)COc2ccccc2)CC1 | -16 | -6 | -2 | 2 | -11 | -12
CC(NC(=O)c1ccccc1)c1ccc(F)cc1 (stereo not given) | -8 | -2 | 16 | 9 | 62* | -39
CCOC(=O)c1ccc(CC(=O)c2oc3cc(O)ccc3c2C)o1 | -3 | 4 | 16 | 4 | -74 | -3
CCOC(=O)Cn1c(=NC(=O)C2CC2)sc2c(C)cc(C)cc21 | 41* | 17 | 29 | 28 | 14 | 0
Cc1ccc(C(=O)Oc2cccc(-n3cnnn3)c2)cc1 | 0 | -10 | 8 | 3 | 62* | -8
CCOC(=O)C1(CCCc2ccccc2)CCN(C(=O)C2=C(C)OCCO2)CC1 | . | -4 | 10 | 0 | -8 | -20
CCOC(=O)CNC(=O)Cn1cnc2c(nnn2-c2cccc(Cl)c2)c1=O | -9 | 1 | 43* | 12 | 20 | -23
SMILES | hK5 inh | Thrombin inh | FXIIa inh 1536 | FXIa inh 1536 | Calpain2 inh | Furin inh
O=C(c1cccc(S(=O)(=O)NCCOc2ccccc2)c1)N1CCN(c2ncccn2)CC1 | -15 | -3 | 3 | -2 | -18 | -6
COc1ccc(-c2cc(C(=O)OCC(=O)c3cccc([N+](=O)[O-])c3)c3cc(C)ccc3n2)cc1 | -13 | -1 | 3 | 8 | -46 | -21
CCC(=O)N1CCc2cc(S(=O)(=O)CCC(=O)NCc3ccc4c(c3)OCO4)ccc21 | 41* | 2 | 15 | 15 | -65 | -10
C/C(=N\Nc1ccc([N+](=O)[O-])cc1)c1cc2ccccc2o1 | -2 | -3 | 9 | -1 | 33 | -16
COc1ccc(CCCc2nnc(SCC(=O)Nc3ccc(C)c(C)c3)o2)cc1 | -24 | -10 | 6 | -1 | 60* | -13
CCc1ccc(C(=O)COC(=O)CNC(=O)c2ccc(N3C(=O)c4ccccc4C3=O)cc2)cc1 | 44* | 4 | 27 | 4 | 18 | -18
CN1CCN(S(=O)(=O)Cc2ccc(Cl)cc2)CC1 | 70* | 30 | 35 | 41* | 6 | -7
Cc1ccccc1OCC1CNC(=O)O1 (stereo not given) | -3 | -12 | 5 | -2 | -9 | -13
CC(=O)NNC(=O)c1nc(-c2ccccc2)c(C)o1 | -5 | 2 | 9 | 0 | -8 | -9
Fc1ccccc1N1CCN(C(c2cccs2)c2nnnn2CCc2ccccc2)CC1 (stereo not given) | 13 | 0 | 11 | -5 | 55* | -25
Cc1ccc(C(=O)NC(C)C(c2cccs2)N2CCCC2)s1 (stereo not given) | 16 | 45* | . | 37 | -5 | -6
Cc1cc(F)ccc1NCc1cccnc1 | 2 | -3 | 0 | -7 | -7 | -19
O=C(NN1C(=O)c2ccccc2NC1c1ccc([N+](=O)[O-])o1)c1ccc(Br)cc1 (stereo not given) | -16 | 3 | 7 | -3 | 12 | -23
CCOC(=O)c1c(/N=C/C2=C(O)CCCC2=O)sc2c1CCCC2 | -2 | -5 | 6 | 1 | 4 | 15
Cc1ccc(C)c(C2=CSC3=NCCN23)c1 | 80* | 12 | 18 | 6 | 15 | -23
C/C(=N\Nc1cc(C)nc(NCc2ccccc2)n1)c1ccc([N+](=O)[O-])cc1 | 7 | -3 | 17 | 5 | -80 | -14
COc1ccc(N=CC2=C(O)CC(C)(C)CC2=O)cc1 | 12 | -4 | -5 | -12 | 9 | 34*
COc1ccc(-n2c3c(cc(C(=O)N4CCC(C)CC4)c2=O)C(=O)CC(C)(C)C3)cc1 | -1 | -6 | 9 | 1 | -19 | -20
COC(=O)NCC(c1ccco1)N1CCN(c2ccc(OC)cc2)CC1 (stereo not given) | -28 | -1 | -9 | -9 | -26 | -22
O=C(Nc1cccc(-c2nc3cccnc3s2)c1)C1c2ccccc2Oc2ccccc21 | -13 | 4 | 15 | 6 | 55* | -6
O=C1C=C(c2ccccc2)OC2(CCCC2)O1 | 2 | -3 | 9 | 1 | -37 | -16
